Measured values taken from ChEMBL document CHEMBL1148376, “Synthesis, monoamine transporter binding properties, and behavioral pharmacology of a series of 3beta-(substituted phenyl)-2beta-(3'-substituted isoxazol-5-yl)tropanes” (J Med Chem, 2004).
Activity calls are given as the source filed them. The calls are words filed in the database; no cut-off is given here.

What was measured:
Rattus norvegicus [1] = test: Drug discrimination effect of compound in rats, expressed as percent of rats choosing the cocaine lever at dose 5.6 mg/kg (ip); type: functional
[2] = molecular target: T1, Norepinephrine transporter (Rattus norvegicus, UniProt Q9WTR4); test: Inhibition of norepinephrine transporter (NET) determined using [3H]nisoxetine radioligand.
T1 sequence (Q9WTR4 whole entry): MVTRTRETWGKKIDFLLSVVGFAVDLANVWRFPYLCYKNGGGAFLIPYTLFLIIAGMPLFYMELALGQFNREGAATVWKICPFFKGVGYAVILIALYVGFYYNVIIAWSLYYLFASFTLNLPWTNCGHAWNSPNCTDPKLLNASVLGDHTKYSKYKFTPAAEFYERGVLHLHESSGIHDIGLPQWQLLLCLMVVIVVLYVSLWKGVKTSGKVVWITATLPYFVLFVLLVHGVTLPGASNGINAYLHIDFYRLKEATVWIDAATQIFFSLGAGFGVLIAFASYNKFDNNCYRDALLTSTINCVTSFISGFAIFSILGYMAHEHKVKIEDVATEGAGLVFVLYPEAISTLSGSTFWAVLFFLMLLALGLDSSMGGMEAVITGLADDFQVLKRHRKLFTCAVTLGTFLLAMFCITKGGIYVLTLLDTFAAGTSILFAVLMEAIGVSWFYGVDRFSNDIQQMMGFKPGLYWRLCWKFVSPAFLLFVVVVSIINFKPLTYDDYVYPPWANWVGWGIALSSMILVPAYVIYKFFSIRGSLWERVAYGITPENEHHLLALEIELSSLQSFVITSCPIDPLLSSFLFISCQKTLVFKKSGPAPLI
How it was run: (§1)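 Competition binding at the NET with 0.5 nM [3H]nisoxetine (final concentration). Other procedures follow earlier published methods.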

Mus musculus [3] = test: Percent change from vehicle in locomotor activity in mice at 30 mg/kg (ip) in 4 h; type: functional
Mus musculus [4] = test: Percent change from vehicle in locomotor activity in mice at 10 mg/kg (ip) in 1 h; type: functional
Mus musculus [5] = test: Percent change from vehicle in locomotor activity in mice at 10 mg/kg (ip) in 3 h; type: functional
Mus musculus [6] = test: Percent change from vehicle in locomotor activity in mice at 30 mg/kg (ip) in 1 h; type: functional
Mus musculus [7] = test: Percent change in locomotor activity in mice at 3 mg/kg i.p. in 2 h.; type: functional; details: route intraperitoneal
How it was run: (§2)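 Mice habituated 1/2 h to photocell activity chambers, then injected ip with compound homogenized in 0.5% methyl cellulose (10 mL/kg); vehicle controls; N = 5 or 6 per dose. Photobeam interruptions recorded in 10-min bins for 4 h, grouped into 1-h bins; one-way ANOVA with Newman-Keuls post hoc test (p < 0.05).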

Rattus norvegicus [8] = test: Drug discrimination effect of compound in rats, expressed as percent of rats choosing the cocaine lever at dose 17 mg/kg (ip); type: functional
Mus musculus [9] = organism: Mus musculus; test: Effective dose for locomotor activity in mice in the peak hour.; type: functional
Mus musculus [10] = test: Percent change from vehicle in locomotor activity in mice at 10 mg/kg (ip) in 2 h; type: functional
Mus musculus [11] = test: Percent change in locomotor activity in mice at 3 mg/kg i.p. in 3 h.; type: functional; details: route intraperitoneal; how it was run: as §2
Mus musculus [12] = test: Percent change from vehicle in locomotor activity in mice at 10 mg/kg (ip) in 4 h; type: functional
[13] = molecular target: Sodium-dependent dopamine transporter (Rattus norvegicus, UniProt P23977); test: Inhibitory concentration required to inhibit dopamine transporter DAT was determined by using [3H]WIN-35428 radioligand
Chain of Sodium-dependent dopamine transporter (P23977 whole entry): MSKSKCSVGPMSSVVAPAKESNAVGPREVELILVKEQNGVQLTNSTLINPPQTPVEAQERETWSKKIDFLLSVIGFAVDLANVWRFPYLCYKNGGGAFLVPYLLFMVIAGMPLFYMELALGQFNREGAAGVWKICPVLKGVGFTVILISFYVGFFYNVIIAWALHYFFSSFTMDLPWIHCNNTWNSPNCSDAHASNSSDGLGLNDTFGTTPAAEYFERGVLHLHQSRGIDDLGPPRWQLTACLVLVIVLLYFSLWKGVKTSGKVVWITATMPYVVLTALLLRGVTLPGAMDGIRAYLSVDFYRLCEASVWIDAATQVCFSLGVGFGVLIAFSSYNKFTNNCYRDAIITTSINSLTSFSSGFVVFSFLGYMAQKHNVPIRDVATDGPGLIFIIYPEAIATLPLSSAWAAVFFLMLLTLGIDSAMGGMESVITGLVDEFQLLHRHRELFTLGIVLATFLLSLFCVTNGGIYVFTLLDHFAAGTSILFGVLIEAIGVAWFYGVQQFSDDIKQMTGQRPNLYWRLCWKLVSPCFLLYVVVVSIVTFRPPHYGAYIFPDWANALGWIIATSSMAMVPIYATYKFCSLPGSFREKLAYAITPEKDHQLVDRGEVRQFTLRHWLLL
How it was run: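 Competition binding at the DAT with 0.5 nM [3H]WIN35,428 (final concentration). Other procedures follow earlier published methods.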

Mus musculus [14] = test: Percent change in locomotor activity in mice at 3 mg/kg i.p. in 1 h.; type: functional; details: route intraperitoneal; how it was run: as §2
Rattus norvegicus [15] = test: Effective dose for drug discrimination effect in rat (ip); type: functional
How it was run: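 Cocaine-trained rat drug discrimination, FR10, 10-min sessions. Compound in 0.5% methyl cellulose given ip 15 min before session, usually to 7-8 rats per dose. Doses were raised from ≤20% to ≥80% cocaine-lever choice, capped at 30 mg/kg, >50% loss of pressing, or side effects.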

Rattus norvegicus [16] = test: Drug discrimination effect of compound in rats, expressed as percent of rats choosing the cocaine lever at dose 30 mg/kg (ip); type: functional
[17] = molecular target: T1, Norepinephrine transporter; test: Binding affinity towards norepinephrine transporter was determined using [3H]nisoxetine radioligand.; how it was run: as §1
Mus musculus [18] = test: Percent change from vehicle in locomotor activity in mice at 30 mg/kg (ip) in 2 h; type: functional
[19] = molecular target: T2, Sodium-dependent serotonin transporter (Rattus norvegicus, UniProt P31652); test: Inhibitory concentration required to inhibit serotonin transporter 5-HTT was determined by using [3H]paroxetine radioligand
T2 sequence (P31652 whole entry): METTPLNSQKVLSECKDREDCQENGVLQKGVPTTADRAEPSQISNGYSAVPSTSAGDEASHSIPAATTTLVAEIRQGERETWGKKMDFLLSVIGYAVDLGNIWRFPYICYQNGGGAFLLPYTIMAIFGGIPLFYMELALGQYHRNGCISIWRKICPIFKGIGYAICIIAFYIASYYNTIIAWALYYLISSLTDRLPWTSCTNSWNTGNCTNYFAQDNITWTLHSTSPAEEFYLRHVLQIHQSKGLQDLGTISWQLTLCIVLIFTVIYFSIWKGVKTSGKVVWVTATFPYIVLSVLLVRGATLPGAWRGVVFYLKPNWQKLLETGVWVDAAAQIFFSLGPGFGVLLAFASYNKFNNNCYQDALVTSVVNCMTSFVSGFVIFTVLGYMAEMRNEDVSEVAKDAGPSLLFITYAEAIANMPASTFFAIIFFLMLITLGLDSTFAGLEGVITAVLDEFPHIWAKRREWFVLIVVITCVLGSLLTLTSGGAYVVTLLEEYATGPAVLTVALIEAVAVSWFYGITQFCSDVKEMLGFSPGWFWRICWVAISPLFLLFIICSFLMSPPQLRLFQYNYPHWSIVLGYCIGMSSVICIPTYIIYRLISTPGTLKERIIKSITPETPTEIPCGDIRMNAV
How it was run: (§3)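 Competition binding at the 5-HTT with 0.2 nM [3H]paroxetine (final concentration). Other procedures follow earlier published methods.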

Mus musculus [20] = test: Percent change in locomotor activity in mice at 3 mg/kg i.p. in 4 h.; type: functional; details: route intraperitoneal; how it was run: as §2
[21] = molecular target: T2, Sodium-dependent serotonin transporter; test: Binding affinity towards serotonin transporter 5-HTT was determined using [3H]paroxetine radioligand.; how it was run: as §3
Mus musculus [22] = test: Percent change from vehicle in locomotor activity in mice at 30 mg/kg (ip) in 3 h; type: functional
Mus musculus [23] = organism: Mus musculus; test: Hour 1 ratio to cocaine was determined for locomotor activity in mice; type: functional
Rattus norvegicus [24] = test: Drug discrimination effect of compound in rats, expressed as percent of rats choosing the cocaine lever at dose 10 mg/kg (ip); type: functional
Rattus norvegicus [25] = test: Drug discrimination effect of compound in rats, expressed as percent of rats choosing the cocaine lever at dose 1.7 mg/kg (ip); type: functional
Mus musculus [26] = test: Percent change in locomotor activity in mice at 1 mg/kg i.p. in 1 h.; type: functional; details: route intraperitoneal
Mus musculus [27] = test: Percent change in locomotor activity in mice at 1 mg/kg i.p. in 2 h.; type: functional; details: route intraperitoneal; how it was run: as §2
Mus musculus [28] = test: Percent change locomotor activity in mice at 1 mg/kg i.p. in 3 h.; type: functional; details: route intraperitoneal; how it was run: as §2
Mus musculus [29] = test: Percent change from vehicle in locomotor activity in mice at 0.3 mg/kg (ip) in 2 h; type: functional
[30] = molecular target: T1, Norepinephrine transporter; test: Binding affinity towards norepinephrine transporter was determined by using [3H]nisoxetine radioligand; how it was run: as §1
Mus musculus [31] = test: Percent change from vehicle in locomotor activity in mice at 0.3 mg/kg (ip) in 1 h; type: functional
Mus musculus [32] = test: Percent change in locomotor activity in mice at 1 mg/kg i.p. in 4 h.; type: functional; details: route intraperitoneal; how it was run: as §2
Mus musculus [33] = test: Percent change from vehicle in locomotor activity in mice at 0.3 mg/kg (ip) in 4 h; type: functional
Mus musculus [34] = test: Percent change from vehicle in locomotor activity in mice at 0.3 mg/kg (ip) in 3 h; type: functional
Mus musculus [35] = organism: Mus musculus; test: Effective dose was evaluated for locomotor activity in mice in the peak hour; No stimulation; type: functional, organism-based
Rattus norvegicus [36] = test: Drug discrimination effect of compound in rats, expressed as percent of rats choosing the cocaine lever at dose 3 mg/kg (ip); type: functional
Mus musculus [37] = test: Percent change from vehicle in locomotor activity in mice at 56 mg/kg (ip) in 4 h; type: functional
Mus musculus [38] = test: Percent change from vehicle in locomotor activity in mice at 56 mg/kg (ip) in 3 h; type: functional
Mus musculus [39] = test: Percent change from vehicle in locomotor activity in mice at 17 mg/kg (ip) in 4 h; type: functional
Mus musculus [40] = test: Percent change from vehicle in locomotor activity in mice at 5.6 mg/kg (ip) in 4 h; type: functional
Mus musculus [41] = test: Percent change from vehicle in locomotor activity in mice at 17 mg/kg (ip) in 3 h; type: functional
Mus musculus [42] = test: Percent change from vehicle in locomotor activity in mice at 5.6 mg/kg (ip) in 2 h; type: functional
Mus musculus [43] = test: Percent change from vehicle in locomotor activity in mice at 17 mg/kg (ip) in 1 h; type: functional
Mus musculus [44] = test: Percent change from vehicle in locomotor activity in mice at 17 mg/kg (ip) in 2 h; type: functional
Mus musculus [45] = test: Percent change from vehicle in locomotor activity in mice at 56 mg/kg (ip) in 2 h; type: functional
Mus musculus [46] = test: Percent change from vehicle in locomotor activity in mice at 56 mg/kg (ip) in 1 h; type: functional
Rattus norvegicus [47] = test: Drug discrimination effect of compound in rats, expressed as percent of rats choosing the cocaine lever at dose 1 mg/kg (ip); type: functional
Mus musculus [48] = test: Percent change from vehicle in locomotor activity in mice at 5.6 mg/kg (ip) in 3 h; type: functional
Mus musculus [49] = test: Percent change from vehicle in locomotor activity in mice at 5.6 mg/kg (ip) in 1 h; type: functional

Structure (SMILES) | Drug discrimination effect (Rattus norvegicus [1]) | IC50 [2] | Change (Mus musculus [3]) | Change (Mus musculus [4]) | Change (Mus musculus [5]) | Change (Mus musculus [6]) | Change (Mus musculus [7]) | Drug discrimination effect (Rattus norvegicus [8]) | ED50 (Mus musculus [9]) | Change (Mus musculus [10]) | Change (Mus musculus [11]) | Change (Mus musculus [12]) | IC50 [13] | Change (Mus musculus [14]) | ED50 (Rattus norvegicus [15]) | Change (Mus musculus [18]) | IC50 [19] | Change (Mus musculus [20]) | Change (Mus musculus [22]) | Drug discrimination effect (Rattus norvegicus [24]) | further results
COc1ccc(-c2cc(C3C(c4ccc(C)cc4)CC4CCC3N4C)on2)cc1 (stereo not drawn) | 0% | 756 nM | 483% | 187% | 65% | 290% | 32% | 43% | 12.8 mg/kg | 115% | 27% | 34% | 3.93 nM | 73% | 11 mg/kg | 235% | 4030 nM | 30% | 430% | – | Drug discrimination effect (Rattus norvegicus [16]): 83%; Ki [17]: 455 nM; Ki [21]: 366 nM; Ratio (Mus musculus [23]): 0.6
Cc1ccc(C2CC3CCC(C2c2cc(-c4ccc(F)cc4)no2)N3C)cc1 (stereo not drawn) | 25% | 917 nM | 179% | 117% | 84% | 192% | 80% | 88% | 6.3 mg/kg | 268% | 148% | 148% | 6.45 nM | 105% | 7.27 mg/kg | 383% | > 100000 nM | 140% | 387% | 25% | Ki [17]: 552 nM; Drug discrimination effect (Rattus norvegicus [25]): 0%; Ratio (Mus musculus [23]): 0.4
Cc1ccc(-c2cc(C3C(c4ccc(C)cc4)CC4CCC3N4C)on2)cc1 (stereo not drawn) | – | – | -43% | -30% | -38% | -19% | 10% | 33% | – | 34% | 73% | -7% | 13 nM | 1% | – | -26% | > 100000 nM | 29% | -37% | 0% | Change (Mus musculus [26]): -5%; Change (Mus musculus [27]): -6%; Change (Mus musculus [28]): 76%; Change (Mus musculus [29]): 60%; IC50 [30]: > 100000 nM; Change (Mus musculus [31]): -17%; Drug discrimination effect (Rattus norvegicus [16]): 67%; Change (Mus musculus [32]): -30%; Change (Mus musculus [33]): -48%; Change (Mus musculus [34]): 102%; ED50 (Mus musculus [35]): inactive; Drug discrimination effect (Rattus norvegicus [36]): 0%
COC(=O)[C@@H]1C2CC[C@@H](C[C@@H]1OC(=O)c1ccccc1)N2C (single isomer, unassigned) [COCAINE] | 82% | – | – | – | – | – | – | – | 18.8 mg/kg | – | – | – | – | – | 2.64 mg/kg | – | – | – | – | 97% | Change (Mus musculus [37]): -24%; Change (Mus musculus [38]): -47%; Change (Mus musculus [39]): -26%; Change (Mus musculus [40]): -1%; Change (Mus musculus [41]): -53%; Change (Mus musculus [42]): -26%; Change (Mus musculus [43]): 179%; Change (Mus musculus [44]): -7%; Drug discrimination effect (Rattus norvegicus [25]): 32%; Change (Mus musculus [45]): 201%; Change (Mus musculus [46]): 452%; Drug discrimination effect (Rattus norvegicus [47]): 21%; Change (Mus musculus [48]): -53%; Drug discrimination effect (Rattus norvegicus [36]): 59%; Change (Mus musculus [49]): 5%
